Test results as given in ChEMBL document CHEMBL1126620, “Systematic substitution of an oxytocin antagonist with D-amino acids: unexpected high antagonistic potency of the D-Cys6-substituted analogue” (J Med Chem, 1993).

test system: Rattus norvegicus; test: In vivo evaluation for the competitive antagonism of Antidiuretic action in the rat determined by the rat antidiuretic assay; settings: Urine, read-out: pA2 (converted)

CC[C@H](C)[C@@H]1NC(=O)[C@@H](Cc2c[nH]c3ccccc23)NC(=O)CC2(CCCCC2)SSC[C@@H](C(=O)N2CCC[C@H]2C(=O)N[C@H](CCCN=C(N)N)C(=O)NCC(N)=O)NC(=O)[C@H](CC(N)=O)NC(=O)[C@H](CCC(N)=O)NC1=O and CC[C@H](C)[C@@H]1NC(=O)[C@@H](Cc2c[nH]c3ccccc23)NC(=O)CC2(CCCCC2)SSC[C@@H](C(=O)N2CCC[C@H]2C(=O)N[C@@H](CCCN=C(N)N)C(=O)NCC(N)=O)NC(=O)[C@H](CC(N)=O)NC(=O)[C@H](CCC(N)=O)NC1=O cannot be ordered by Kb: over 2.51 µM for the first, over 1.26 µM for the second.

CC[C@H](C)[C@@H]1NC(=O)[C@@H](Cc2c[nH]c3ccccc23)NC(=O)CC2(CCCCC2)SSC[C@H](C(=O)N2CCC[C@H]2C(=O)N[C@@H](CCCN=C(N)N)C(=O)NCC(N)=O)NC(=O)[C@H](CC(N)=O)NC(=O)[C@H](CCC(N)=O)NC1=O gave a Kb of over 0.501 µM.

organism: Rattus norvegicus; test: In vitro competitive antagonist effect of OT contractile action in the rat uterus determined by the rat oxytocic assay in presence of Mg2+; format: functional; settings: read-out: pA2 (converted)
How it was run: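 Isolated rat uterus, oxytocin-induced contraction, bath containing magnesium salts; pA2 (negative log molar antagonist concentration halving agonist response) obtained by Schild method from at least four separate assays.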

Compared with CC[C@H](C)[C@@H]1NC(=O)[C@@H](Cc2c[nH]c3ccccc23)NC(=O)CC2(CCCCC2)SSC[C@@H](C(=O)N2CCC[C@H]2C(=O)N[C@@H](CCCNC(=N)N)C(=O)NCC(N)=O)NC(=O)[C@H](CC(N)=O)NC(=O)[C@@H]([C@H](C)O)NC1=O, CC[C@H](C)[C@@H]1NC(=O)[C@@H](Cc2c[nH]c3ccccc23)NC(=O)CC2(CCCCC2)SSC[C@@H](C(=O)N2CCC[C@H]2C(=O)N[C@@H](CCCN=C(N)N)C(=O)NCC(N)=O)NC(=O)[C@H](CC(N)=O)NC(=O)[C@@H](CC(N)=O)NC1=O is 2.9-fold lower in Kb: 11.2 µM for the first, 3.89 µM for the second.

First: CC[C@H](C)[C@@H]1NC(=O)[C@@H](Cc2c[nH]c3ccccc23)NC(=O)CC2(CCCCC2)SSC[C@@H](C(=O)N2CCC[C@H]2C(=O)N[C@H](CCCN=C(N)N)C(=O)NCC(N)=O)NC(=O)[C@H](CC(N)=O)NC(=O)[C@H](CCC(N)=O)NC1=O
Second: CC[C@@H](C)[C@H]1NC(=O)[C@@H](Cc2c[nH]c3ccccc23)NC(=O)CC2(CCCCC2)SSC[C@@H](C(=O)N2CCC[C@H]2C(=O)N[C@@H](CCCN=C(N)N)C(=O)NCC(N)=O)NC(=O)[C@H](CC(N)=O)NC(=O)[C@H](CCC(N)=O)NC1=O
The Kb of the first is 480-fold lower: 0.0123 µM for the first, 5.89 µM for the second.

First: CC[C@H](C)[C@@H]1NC(=O)[C@@H](Cc2c[nH]c3ccccc23)NC(=O)CC2(CCCCC2)SSC[C@@H](C(=O)N2CCC[C@@H]2C(=O)N[C@@H](CCCN=C(N)N)C(=O)NCC(N)=O)NC(=O)[C@H](CC(N)=O)NC(=O)[C@H](CCC(N)=O)NC1=O
Second: CC[C@H](C)[C@H]1NC(=O)[C@@H](Cc2c[nH]c3ccccc23)NC(=O)CC2(CCCCC2)SSC[C@@H](C(=O)N2CCC[C@H]2C(=O)N[C@@H](CCCN=C(N)N)C(=O)NCC(N)=O)NC(=O)[C@H](CC(N)=O)NC(=O)[C@H](CCC(N)=O)NC1=O
The Kb of the first is 550-fold lower: 0.0141 µM for the first, 7.76 µM for the second.

Going from CC[C@H](C)[C@@H]1NC(=O)[C@@H](Cc2c[nH]c3ccccc23)NC(=O)CC2(CCCCC2)SSC[C@@H](C(=O)N2CCC[C@H]2C(=O)N[C@@H](CCCN=C(N)N)C(=O)NCC(N)=O)NC(=O)[C@H](CC(N)=O)NC(=O)[C@@H](CCCNC(N)=O)NC1=O to CC[C@H](C)[C@@H]1NC(=O)[C@@H](Cc2c[nH]c3ccccc23)NC(=O)CC2(CCCCC2)SSC[C@H](C(=O)N2CCC[C@H]2C(=O)N[C@@H](CCCN=C(N)N)C(=O)NCC(N)=O)NC(=O)[C@H](CC(N)=O)NC(=O)[C@H](CCC(N)=O)NC1=O, the Kb falls from 3.09 µM to 0.00513 µM (600-fold).

Compound CC[C@H](C)[C@@H]1NC(=O)[C@@H](Cc2c[nH]c3ccccc23)NC(=O)CC2(CCCCC2)SSC(C)(C)[C@H](C(=O)N2CCC[C@H]2C(=O)N[C@@H](CCCNC(=N)N)C(=O)NCC(N)=O)NC(=O)[C@H](CC(N)=O)NC(=O)[C@H](CCC(N)=O)NC1=O has a Kb of 0.0105 µM.
